Screens (PubChem BioAssay)
The list is not random: actives were taken first. Their share in the collection is about 2.9%.
ZTA counter: counter-screen for EBNA-1 inhibitors: inhibitors of Epstein-Barr virus ZTA; P03206; ZTA-DNA binding, fluorescence polarization; inhibition, % at 11 µM; 320,000 compounds, 0.15% hits; AID 2234; in the data active = inhibition above about 33%
Target sequence (P03206 whole entry, looked up): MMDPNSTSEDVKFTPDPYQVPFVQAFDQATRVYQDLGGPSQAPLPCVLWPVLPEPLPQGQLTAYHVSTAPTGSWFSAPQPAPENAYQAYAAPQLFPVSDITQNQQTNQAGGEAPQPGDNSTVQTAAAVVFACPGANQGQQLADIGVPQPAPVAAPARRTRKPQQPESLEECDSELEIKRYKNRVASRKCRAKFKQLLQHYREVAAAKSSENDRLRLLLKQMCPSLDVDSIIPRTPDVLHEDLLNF
EBNA-1 inhibitor: blocks EBNA-1 binding to DNA | 300,000 compounds, 0.34% hits | inhibition, % at 14.8 µM | EBNA-1 DNA binding, fluorescence polarization | AID 1950; in the data active = inhibition above about 28%
Apaf-1 inh: inhibitors of human Apaf-1 apoptosome. reconstituted apoptosome caspase-3 activity, DEVD-Rh110 fluorescence. O14727. 330,000 compounds, 0.71% hits. AID 489030. inhibition, % at 20 µM; active = inhibition of at least 40% at 20 µM;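 also: plate controls were DMSO wells for no effect and DEVD-CHO caspase inhibitor wells for full effect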
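Material: biochemical Apaf-1 apoptosome reconstitution. Medium: Hepes buffer, pH 7.5. Also added: cytochrome c activation, bis-DEVD rhodamine 110 substrate. Timing: 30 min compound preincubation, 50 min activation, room temperature. Measured by: rhodamine 110 fluorescence at Ex 480/Em 540 nm.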
PfM18AAP inh: blocks P. falciparum M18 aspartyl aminopeptidase | recombinant PfM18AAP, H-Glu-NHMec fluorogenic cleavage | inhibition, % at 7.35 µM | 290,000 compounds, 1.2% hits | AID 1822;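 active = inhibition above the campaign mean inhibition over all tested compounds plus 3 SD, cut at about 28% in these data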;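 also: 0% = plate median of test compound wells and 100% = 2 mM ZnCl2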
UBC13 polyUb: blocks human UBC13 polyubiquitin chain formation; P61088; TR-FRET; inhibition, % at 20 µM; 330,000 compounds, 0.47% hits; AID 485273; in the data active = inhibition above about 45%, passing the limit was not always enough; inconclusive = no clear call, values can overlap the other calls
Target sequence (P61088 whole entry, looked up): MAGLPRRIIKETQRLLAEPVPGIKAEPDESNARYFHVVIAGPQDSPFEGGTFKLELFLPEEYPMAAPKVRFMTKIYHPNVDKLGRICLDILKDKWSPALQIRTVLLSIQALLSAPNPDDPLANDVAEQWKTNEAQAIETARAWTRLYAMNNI
PfG6PD inh: PfG6PD (Plasmodium falciparum) enzyme inhibition | inhibition, % at 20 µM | 350,000 compounds, 0.78% hits | PfGluPho enzyme, NADPH resazurin-diaphorase fluorescence;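 active = inhibition reaching at least a set limit at 20 µM in the primary screen, cut at about 59% in these data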;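 also: 0% = DMSO wells with substrate and 100% = DMSO wells lacking glucose-6-phosphate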
PfG6PD confirm: confirmation of Plasmodium falciparum G6PD inhibitors. AID 504753. shares compounds with PfG6PD inh. recombinant PfGluPho, NADPH-diaphorase-resazurin fluorescence. inhibition, % at 20 µM. 2,400 compounds, 34% hits;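 active = inhibition of at least 50% at 20 µM in any single replicate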;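 also: 0% = DMSO with substrate and 100% = DMSO lacking glucose-6-phosphate substrate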
Diaph ctr 10uM: counter-screen for P. falciparum G6PD inhibitors: diaphorase inhibitors, oxidizers | diaphorase-coupled resazurin reduction, fluorescence, NADPH 10 uM | shares compounds with PfG6PD inh | 820 compounds, 39% hits | inhibition, % at 20 µM | AID 504862;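 active = average inhibition reaching 50% or more with the compound at 20 µM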;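 also: resorufin red fluorescence formed as diaphorase reduces resazurin using NADPH; 0% = DMSO with enzyme and 100% = DMSO without enzyme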
Diaph ctr 30uM: inhibits diaphorase or oxidizes, flagging false PfG6PD hits; 820 compounds, 29% hits; Diaphorase/resazurin coupled assay, resorufin fluorescence, 30 uM NADPH; inhibition, % at 20 µM; AID 504863; shares compounds with PfG6PD inh;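 active = inhibition averaging 50% or more, tested at 20 µM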;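 also: 0% = DMSO with enzyme and 100% = DMSO wells lacking diaphorase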
* marks the source's active call; other numbers are inactive results; u = inconclusive; x = not tested or not shown.

SMILES	ZTA counter	EBNA-1 inhibitor	Apaf-1 inh	PfM18AAP inh	UBC13 polyUb	PfG6PD inh	PfG6PD confirm	others
c1ccc(NC2=Nc3cccc4cccc2c34)cc1	1	6	15	6	-2	48	x
COc1ccc(-n2c(-c3ccco3)n[nH]c2=S)cc1	-17	5	-7	10	13	38	x
COc1ccc(-n2c(C)c3c(OC)cccc(=O)c3c2C)cc1	13	7	-3	8	-38	23	x
Clc1ccc(C2=Nn3c(Cn4nnc5ccccc54)nnc3SC2)cc1	-7	-16	15	1	-6	63*	46
O=C1C=CC(=O)N1CCCCCCCCCCN1C(=O)C=CC1=O	x	x	x	x	x	84*	55*	Diaph ctr 10uM=-20;Diaph ctr 30uM=-25
Cc1cc(Cl)ccc1N=c1ssnc1Cl	-15	0	1	7	-9	79*	29
Cc1cc(C(C)(C)C)cc(C)c1CCNC(=O)c1c(C)noc1C	x	x	14	x	-1	1	x
CC(OC(=O)[C@@H](NS(=O)(=O)c1ccccc1)C(C)C)C(=O)c1c(N)n(C)c(=O)n(C)c1=O (stereo partly specified)	x	x	x	x	x	-4	x
O=C1CC(c2ccc(O)cc2)Oc2cc(O)cc(O)c21 (stereo unspecified)	-24	3	-19	4	0	-16	x
O=C(NC(=Nc1nc2ccccc2o1)NC(=O)c1ccccc1)c1ccccc1	7	-1	-6	1	2	-8	x
COc1ccccc1N(C(=O)CCl)c1cn(C(C)=O)c2ccccc12	13	8	-14	-1	5	-13	x
O=C(NC1CCCCC1)C(c1ccc(F)cc1)N(C(=O)c1csnn1)C1CC1 (stereo unspecified)	-10	4	-1	-2	1	-18	x
O=C1C=C(NCCc2cc(Br)c(O)c(Br)c2)C(=O)c2ncccc21	x	x	x	x	x	115*	101*	Diaph ctr 10uM=46;Diaph ctr 30uM=35
CCOC(=O)c1ccccc1NS(=O)(=O)c1ccccc1	6	18	-11	0	17	79*	60*	Diaph ctr 10uM=58*;Diaph ctr 30uM=54*
COC(=O)/C(=N/Nc1ccc(C)cc1)N1CCCc2ccccc21	6	-1	5	6	4	76*	29
Cc1ccc(S(=O)(=O)NNc2nc3ccccc3nc2C(F)(F)F)cc1	0	8	18	0	-11	65*	20
COc1cc(SSc2cc(OC)cc([N+](=O)[O-])c2N)c(N)c([N+](=O)[O-])c1	-17	-13	22	31*	-62	112*	100*	Diaph ctr 10uM=-27;Diaph ctr 30uM=-20
Cc1ccc(/C=C/C(=O)N2CCN(S(=O)(=O)c3cccs3)CC2)o1	-7	3	-21	-33	2	73*	39
COc1ccccc1NC(=O)c1ccc2c(c1)CCN2S(C)(=O)=O	6	-4	-5	-7	-7	6	x
O=[N+]([O-])c1ccc(CSc2ccc(S(=O)(=O)N3CCOCC3)cn2)cc1	x	x	13	x	1	16	x
CCOC(=O)c1c(-c2ccc(OC)cc2)csc1NC(=O)CCN1C(=O)c2ccccc2C1=O	0	8	18	23	6	62*	10
CCn1c2ccccc2c2cc(NC(C)=O)ccc21	-3	-8	-226	0	3	13	x
Cc1cc(Nc2ccc(Cl)cc2)nc(N)n1	-16	-4	-11	1	3	63*	44
CC(=O)CSc1ccc(-c2nc3cc(C)c(C)cc3[nH]2)cn1	18	0	23	-3	-14	67*	20
[O-][N+]1=c2ccc(Nc3ccccc3)cc2=NC12CCCCC2	-11	1	x	13	x	61*	0
SMILES	ZTA counter	EBNA-1 inhibitor	Apaf-1 inh	PfM18AAP inh	UBC13 polyUb	PfG6PD inh	PfG6PD confirm	others
Cc1ccc(SSc2cc(C)ccc2N)c(N)c1	-4	12	-24	x	-10	64*	42
COc1ccc([N+](=O)[O-])cc1/C=N/NC(=O)CNC(=O)c1cccc(F)c1	-3	-7	1	5	-25	70*	22
Cc1cc(C)n(Cc2ccc(Cl)cc2Cl)c(=O)c1S(=O)(=O)c1ccccc1	-11	1	15	-3	1	71*	21
CC(=O)N(CC(C)C(=O)O)c1c(I)cc(I)c(N)c1I (stereo unspecified)	-5	-3	3	x	-13	-5	x
Cc1ccccc1-c1ccc(C(=O)Nc2cccc(F)c2)o1	-3	7	14	-1	-10	69*	-3
CC(=Nc1ccccc1)C1=C(O)C(Cc2ccccc2)NC1=O (stereo unspecified)	x	x	x	x	x	3	x
CC(Cl)C(=O)NNc1cccc(Cl)n1 (stereo unspecified)	-2	-1	-4	12	-8	34	x
CCN(CC)CCNc1cc(C)nc2c1C(=O)C(=O)C=C2N1CCCCC1	6	-1	40	11	-26	75*	47
O=C(NNc1ccc([N+](=O)[O-])cc1[N+](=O)[O-])C1C2CCCCC21 (stereo unspecified)	5	5	-3	6	-6	-4	x
C/C(=N\Nc1nc(C)cc(-c2ccccc2)n1)c1ccc(F)cc1	6	10	13	-10	-4	-15	x
CC(=O)N1CCN(S(=O)(=O)c2cccc(C(=O)Nc3ccccc3N3CCCCC3)c2)CC1	x	x	24	x	8	0	x
COc1cc(/C=N/Nc2nc(N3CCCC3)nc(N3CCCC3)n2)ccc1O	-9	-4	-12	-5	-5	5	x
COc1ccc(OC)c(/C=N/n2c(COc3ccccc3)n[nH]c2=S)c1	x	x	9	20	-3	18	x
CCN(CC)CCn1c2ccccc2c(=O)c2c(O)ccc(O)c21	x	x	x	x	x	84*	98*	Diaph ctr 10uM=31;Diaph ctr 30uM=30
N#Cc1cn(CCCOc2ccccc2)c2ccccc12	-2	-4	19	2	12	61*	20
CCN(Cc1ccccc1)S(=O)(=O)c1ccc(C(=O)N(CCCN(C)C)c2nc3c(F)cccc3s2)cc1	-1	6	19	-3	24	-1	x
Cc1ccc(/C=N/NC(=O)c2cccc(S(=O)(=O)Nc3ccccc3Cl)c2)s1	7	8	-4	-8	2	94*	80*	Diaph ctr 10uM=76*;Diaph ctr 30uM=61*
Cc1ccc(NC(=C(C#N)C#N)c2ccccc2)cc1	x	x	x	x	x	29	x
CC(OC(=O)c1cc(O)c2ccccc2c1O)C(=O)Nc1ccc(C(N)=O)cc1 (stereo unspecified)	-7	-4	49*	x	-30	72*	33
C/C(Cn1nnc([N+](=O)[O-])n1)=N\NC(=O)c1ccccc1Cl	0	6	-20	-6	-1	56	x
